37 molecules from ChEMBL document CHEMBL1134776, “Novel azo derivatives as prodrugs of 5-aminosalicylic acid and amino derivatives with potent platelet activating factor antagonist activity” (J Med Chem, 2001) can be followed below.

Holding throughout (assay type): functional
The species named for assay [1] is Rattus norvegicus. The assay can be described thus: Dose required to reduce the lowering of the arterial blood pressure caused by PAF by 50 %. The following applies: read-out: ID50 (the source's name). Summed up:
(§1)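 Male Sprague-Dawley rats (180–220 g) were anesthetized with pentobarbital (50 mg/kg ip), and blood pressure was recorded from the left carotid artery. Compound in saline (1 mL/kg) was given iv via a femoral vein 3 min before PAF (0.5 µg/kg iv). ID50 came from linear regression of one curve with ≥4 doses (15–85% inhibition), each point the mean of ≥2 experiments.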

The species named for a further assay is Oryctolagus cuniculus. The assay can be described thus: Concentration required to inhibit PAF-induced maximum aggregation by 50%. Summed up:
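Platelet-rich plasma was prepared by centrifuging blood at 250 g for 10 min at 4 °C, then diluted with platelet-poor plasma (3000g, 10 min) to 3.5 × 10^5 platelets/mm3. Aggregation was induced with C18-PAF (1.5 × 10^-8 M) and read in an aggregometer as maximum aggregation. IC50 came from linear regression of one curve with ≥4 points (15–85% inhibition), each point the mean of 1–3 experiments.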

The test system of assay [2] is Rattus norvegicus. Nature of the assay: Dose required to reduce the lowering of the arterial blood pressure caused by PAF by 50 % in rats intravenously. To be noted: iv, read-out: ID50 (the source's name). An outline of the steps:
as §1

The species named for assay [3] is Rattus norvegicus. Nature of the assay: Effect of compound on myeloperoxidase activity was evaluated in rat. An outline of the steps: (§2)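 Female Wistar rats (180–220 g) were fasted overnight and given 30 mg TNBS in 0.25 mL 50% ethanol intrarectally by cannula inserted 8 cm, under anesthesia. Compounds were dosed orally in 1% methylcellulose for 5 days before induction and 24 h after. Colons were removed at 48 h and blind-scored 0–10 for macroscopic damage. Diarrhea was analyzed by χ2, means by ANOVA, and scores by Mann–Whitney.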

For assay [4], the species on record is Rattus norvegicus. The assay can be described thus: % of rats exhibiting diarrhea. An outline of the steps: as §2
For assay [5], the species on record is Rattus norvegicus. Nature of the assay: Damage to the colon observed after 48 hr after colitis induction in rats. Summed up: as §2
For assay [6], the species on record is Rattus norvegicus. Nature of the assay: Effect of compound on LTB4 production was measured in rat. Summed up: as §2
For assay [7], the species on record is Rattus norvegicus. The assay can be described thus: Colonic weight was measured in rats. Summed up:
as §2

The structures appear in SMILES notation.

One may read the IC50 as the midpoint of a concentration-inhibition curve. A lower IC50 goes with greater potency in that assay. In the case of `Cc1nc2cnccc2n1CC1CCN(C(=O)NCc2ccc(N)cc2)CC1`, in the assay listed under Rattus norvegicus [1], the ED50 was 2.42 mg/kg. Also, in the assay listed under Oryctolagus cuniculus, 1.55 µM corresponded to half-maximal inhibition (IC50).

In the case of `CCOC(=O)N(CC(=O)N1CCC(Cn2c(C)nc3cnccc32)CC1)c1ccc(N)cc1`, in the assay filed under Oryctolagus cuniculus, the IC50 stood at 0.25 µM.

For the molecule `Cc1nc2cnccc2n1CC1CCN(C(=O)/C=C(/c2ccccc2)c2ccc(N)cc2)CC1`, in the assay listed under Rattus norvegicus [1], the ED50 was 0.029 mg/kg. In the assay listed under Oryctolagus cuniculus, this molecule returned a half-maximal inhibitory concentration (IC50) of 0.008 µM.

As to `Cc1nc2cnccc2n1CC1CCN(C(=O)CC(Nc2ccc(N)cc2)c2ccccc2)CC1` (stereo unspecified), the ED50 in the assay filed under Rattus norvegicus [1] was found to be 0.11 mg/kg. In the assay listed under Oryctolagus cuniculus, this molecule yielded an IC50 of 0.029 µM.

With `Cc1nc2cnccc2n1Cc1ccc(S(=O)(=O)N[C@@H](CC(C)C)C(=O)NCc2ccc(N)cc2)cc1`, the ED50 in the assay with Rattus norvegicus [2] stood at 0.075 mg/kg. Besides, the IC50 in the assay filed under Oryctolagus cuniculus was 0.12 µM.

`Cc1nc2cnccc2n1CC1CCN(C(=O)/C=C(\c2ccccc2)c2ccc(N)cc2)CC1`: in the assay listed under Rattus norvegicus [1], the ED50 turned out to be 0.01 mg/kg. The same molecule showed an IC50 in the assay listed under Oryctolagus cuniculus of 0.005 µM.

Turning to `CCOC(=O)[C@H](CC(C)C)N(C(=O)c1ccc(/N=N\c2ccc(O)c(C(=O)O)c2)cc1)S(=O)(=O)c1ccc(Cn2c(C)nc3cnccc32)cc1`, the ED50 in the assay listed under Rattus norvegicus [1] came out at 0.47 mg/kg. The molecule further came in with an IC50 in the assay listed under Oryctolagus cuniculus of 1.47 µM.

Take `Cc1nc2cnccc2n1Cc1ccc(S(=O)(=O)N(C)c2cccc(N)c2)cc1`: the ED50 with Rattus norvegicus [2] amounted to 0.22 mg/kg. The same molecule showed an IC50 in the assay filed under Oryctolagus cuniculus of 0.3 µM.

On to `CCOC(=O)C(CC(=O)N1CCC(Cn2c(C)nc3cnccc32)CC1)c1ccc(N)cc1` (stereo unspecified), for which the ED50 in the assay listed under Rattus norvegicus [1] was 0.56 mg/kg. This molecule came in with an IC50 in the assay filed under Oryctolagus cuniculus of 0.074 µM.

As for `Cc1nc2cnccc2n1CC1CCN(C(=O)CC(C)(C)c2ccc(/N=N\c3ccc(O)c(C(=O)O)c3)cc2)CC1`, the ED50 in the assay filed under Rattus norvegicus [1] worked out at 0.11 mg/kg. In addition, in the assay filed under Oryctolagus cuniculus, the half-inhibitory concentration (IC50) was found to be 1.6 µM.

Take `Cc1nc2cnccc2n1CC1CCN(C(=O)/C=C(/c2ccccc2)c2ccc(/N=N\c3ccc(O)c(C(=O)O)c3)cc2)CC1`: the Activity in the assay filed under Rattus norvegicus [3] is listed as <445.9 U (g of tissue)-1. The molecule further registered an Animals in the assay listed under Rattus norvegicus [4] of less than 25%. Further, in the assay filed under Rattus norvegicus [5], the Damage score was <7.5 0-10. In the assay filed under Rattus norvegicus [6], the Production was <4.5 ng (g of tissue)-1. Moreover, the ED50 in the assay listed under Rattus norvegicus [1] turned out to be 2.81 mg/kg. In the assay listed under Rattus norvegicus [7], this molecule returned a Colonic weight of less than 149.6 mg/cm. For the same molecule, in the assay listed under Oryctolagus cuniculus, the midpoint of inhibition, the IC50, lay at 4.1 µM.

As for `Cc1nc2cnccc2n1CC1CCN(C(=O)CN(c2ccccc2)S(=O)(=O)c2ccc(/N=N\c3ccc(O)c(C(=O)O)c3)cc2)CC1`, the ED50 in the assay filed under Rattus norvegicus [1] stood at 0.19 mg/kg. In the assay filed under Oryctolagus cuniculus, this molecule came in with an IC50 of 4.01 µM.

Take `Cc1nc2cnccc2n1CC1CCN(C(=O)CN(C)C(=O)c2ccc(N)cc2)CC1`: inhibition in the assay listed under Oryctolagus cuniculus was half-maximal at 1.27 µM (IC50).

Turning to `CCOC(=O)[C@H](CC(C)C)N(Cc1ccc(/N=N\c2ccc(O)c(C(=O)O)c2)cc1)S(=O)(=O)c1ccc(Cn2c(C)nc3cnccc32)cc1`, in the assay filed under Rattus norvegicus [1], the ED50 was 1.31 mg/kg. The molecule also displayed a half-maximal inhibitory concentration (IC50) in the assay listed under Oryctolagus cuniculus of 0.49 µM.

Turning to `Cc1nc2cnccc2n1CC1CCN(C(=O)C(C)c2ccc(N)cc2)CC1` (stereo unspecified), in the assay filed under Rattus norvegicus [1], the ED50 came to 1.47 mg/kg. The same molecule registered a concentration for half-maximal inhibition (IC50) in the assay filed under Oryctolagus cuniculus of 0.43 µM.

With `CCOC(=O)NC(CC(=O)N1CCC(Cn2c(C)nc3cnccc32)CC1)c1ccc(N)cc1` (stereo unspecified), the ED50 in the assay listed under Rattus norvegicus [1] is 0.13 mg/kg. The IC50 in the assay filed under Oryctolagus cuniculus was found to be 0.27 µM.

For `CCOC[C@H](CC(C)C)N(Cc1ccc(N)cc1)S(=O)(=O)c1ccc(Cn2c(C)nc3cnccc32)cc1`, the midpoint of inhibition in the assay filed under Oryctolagus cuniculus, the IC50, lay at 0.016 µM.

With `Cc1nc2cnccc2n1CC1CCN(C(=O)CC(C)c2ccc(N)cc2)CC1` (stereo unspecified), the ED50 in the assay listed under Rattus norvegicus [1] turned out to be 0.24 mg/kg. 0.011 µM corresponded to half-maximal inhibition in the assay listed under Oryctolagus cuniculus (IC50).

In the case of `CCOC[C@H](CC(C)C)N(C(=O)c1ccc(N)cc1)S(=O)(=O)c1ccc(Cn2c(C)nc3cnccc32)cc1`, the ED50 with Rattus norvegicus [2] turned out to be 0.3 mg/kg. Also, the IC50 in the assay listed under Oryctolagus cuniculus was determined as 1.28 µM.

In the case of `CCOC(=O)[C@H](CC(C)C)N(Cc1ccc(N)cc1)S(=O)(=O)c1ccc(Cn2c(C)nc3cnccc32)cc1`, inhibition in the assay listed under Oryctolagus cuniculus was half-maximal at 0.012 µM (IC50).

Regarding `Cc1nc2cnccc2n1CC1CCN(C(=O)CN(CC(C)C)S(=O)(=O)c2ccc(N)cc2)CC1`, in the assay on Rattus norvegicus [2], the ED50 worked out at 0.029 mg/kg. In the assay filed under Oryctolagus cuniculus, the IC50 came to 0.61 µM.

As for `Cc1nc2cnccc2n1CC1CCN(C(=O)CN(c2ccccc2)S(=O)(=O)c2ccc(N)cc2)CC1`, the IC50 in the assay listed under Oryctolagus cuniculus is 0.075 µM.

Consider `Cc1nc2cnccc2n1Cc1ccc(S(=O)(=O)N(C)[C@@H](CC(C)C)C(=O)NCc2cccc(N)c2)cc1`, for which the ED50 in the assay with Rattus norvegicus [2] worked out at 0.28 mg/kg. In the assay filed under Oryctolagus cuniculus, the IC50 worked out at 0.25 µM.

For the molecule `Cc1nc2cnccc2n1CC1CCN(C(=O)/C=C/c2ccc(N)cc2)CC1`, the ED50 in the assay filed under Rattus norvegicus [1] came out at 1.23 mg/kg. Besides, it took 1.2 µM to reach half-maximal inhibition in the assay filed under Oryctolagus cuniculus (IC50).

Turning to `Cc1nc2cnccc2n1CC1CCN(C(=O)CC(NC(=O)c2ccc(N)cc2)c2ccccc2)CC1` (stereo unspecified), in the assay listed under Rattus norvegicus [1], the ED50 turned out to be 0.19 mg/kg. For the same molecule, the IC50 in the assay listed under Oryctolagus cuniculus came to 2.2 µM.

For the molecule `CCOC[C@H](CC(C)C)N(Cc1ccc(/N=N\c2ccc(O)c(C(=O)O)c2)cc1)S(=O)(=O)c1ccc(Cn2c(C)nc3cnccc32)cc1`, the ED50 in the assay filed under Rattus norvegicus [1] worked out at 2.51 mg/kg. Further, in the assay listed under Oryctolagus cuniculus, it took 0.4 µM to reach half-maximal inhibition (IC50).

Take `CCOC(=O)[C@H](Cc1ccc(N)cc1)NS(=O)(=O)c1ccc(Cn2c(C)nc3cnccc32)cc1`: the ED50 in the assay on Rattus norvegicus [2] was found to be 0.19 mg/kg. The same molecule showed an IC50 in the assay listed under Oryctolagus cuniculus of 0.74 µM.

On to `Cc1nc2cnccc2n1CC1CCN(C(=O)/C=C(\c2ccccc2)c2ccc(/N=N\c3ccc(O)c(C(=O)O)c3)cc2)CC1`, for which the half-inhibitory concentration (IC50) in the assay listed under Oryctolagus cuniculus came to 7.3 µM.

As to `C/C(=C\C(=O)N1CCC(Cn2c(C)nc3cnccc32)CC1)c1ccc(N)cc1`, the ED50 in the assay filed under Rattus norvegicus [1] turned out to be 0.17 mg/kg. The molecule also registered a 50% inhibitory concentration (IC50) in the assay listed under Oryctolagus cuniculus of 0.06 µM.

`Cc1nc2cnccc2n1CC1CCN(C(=O)CC(C)(C)c2ccc(N)cc2)CC1` registered an IC50 in the assay filed under Oryctolagus cuniculus of 0.019 µM.

`CCOC(=O)[C@H](CC(C)C)N(C(=O)c1ccc(N)cc1)S(=O)(=O)c1ccc(Cn2c(C)nc3cnccc32)cc1` displayed a half-maximal inhibitory concentration (IC50) in the assay listed under Oryctolagus cuniculus of 0.03 µM.

On to `CCOC(=O)[C@H](Cc1ccc(N)cc1)NC(=O)N1CCC(Cn2c(C)nc3cnccc32)CC1`, for which the ED50 in the assay listed under Rattus norvegicus [1] came to 1.13 mg/kg. This molecule also displayed an IC50 in the assay filed under Oryctolagus cuniculus of 0.032 µM.

The molecule `Cc1nc2cnccc2n1CC1CCN(C(=O)/C=C(/c2ccccc2)c2cccc(N)c2)CC1` gave an IC50 in the assay listed under Oryctolagus cuniculus of 0.19 µM.

On to `CCOC(=O)[C@H](CC(C)C)N(Cc1cccc(N)c1)S(=O)(=O)c1ccc(Cn2c(C)nc3cnccc32)cc1`, for which the ED50 in the assay filed under Rattus norvegicus [1] is 0.043 mg/kg. The molecule also yielded a concentration for half-maximal inhibition (IC50) in the assay listed under Oryctolagus cuniculus of 0.017 µM.

Take `Cc1nc2cnccc2n1CC1CCN(C(=O)NC(C)c2ccc(N)cc2)CC1` (stereo unspecified): in the assay filed under Oryctolagus cuniculus, the half-inhibitory concentration (IC50) is 1.6 µM.

With `O=C(O)CCNC(=O)c1ccc(/N=N/c2ccc(O)c(C(=O)O)c2)cc1` [BALSALAZIDE], the concentration for half-maximal inhibition (IC50) in the assay listed under Oryctolagus cuniculus is more than 200 µM.

In the case of `O=C(O)c1cc(/N=N/c2ccc(S(=O)(=O)Nc3ccccn3)cc2)ccc1O` [SULFASALAZINE], the Activity in the assay filed under Rattus norvegicus [3] was 683.3 U (g of tissue)-1. Further, the Animals in the assay listed under Rattus norvegicus [4] was 62.5%. Moreover, the Damage score in the assay filed under Rattus norvegicus [5] was 8 0-10. The Colonic weight in the assay filed under Rattus norvegicus [7] amounted to 154.4 mg/cm. Besides, the half-inhibitory concentration (IC50) in the assay filed under Oryctolagus cuniculus is more than 200 µM.
